Assay results taken from publication PMC8122083 (ACS infectious diseases, 2021).
≈ marks a conversion by molar mass, not a printed value. Like-named read-outs stand apart in the source and are kept apart here.

Columns and labels:
Cytotoxicity assay = type: cell-based; conditions: human, FaDu cells
How it was run: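 FaDu cells, maintained per ATCC protocols, were seeded in EMEM with 10% FBS at 3 x 10^5 cells/ml and grown 24 h at 37°C, 5% CO2. Medium was replaced with two-fold serial dilutions of test compound in fresh medium for 72 h, then with FBS-free EMEM plus resazurin (final 0.15 mM) for 3-5 h. Fluorescence read at ex 540/em 590 nm. IC50 fitted from percent inhibition versus growth controls, converted to pIC50, and reported as mean ± S.E.M.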

H. pylori ATCC 43504 = assay: H. pylori IC50 dose response; type: cell-based; conditions: for IC50: Helicobacter pylori; for fold increase in potency: ATCC 43504 (stated for both strains), lead compounds relative to hits
H. pylori SS1 [1] = assay: H. pylori IC50 dose response; type: cell-based; conditions: for IC50: Helicobacter pylori; for fold greater potency than compound 1: H. pylori SS1; for fold increase in potency: SS1 (stated for both strains), lead compounds relative to hits
H. pylori SS1 [2] = assay: ex vivo H. pylori infection model; design: species or system mouse; conditions: 0.6 μg/mL (1.6μM), 24 hours
H. pylori = H. pylori murine infection model; type: in vivo, mouse; conditions: compared to metronidazole control
Solubility = type: physicochemical
[3] = tested on: panel of representative Gram-negative and Gram-positive species, including commensals; assay: MIC against panel of representative Gram-negative and Gram-positive species; type: cell-based
Mouse pharmacokinetics = type: in vivo, mice
[4] = tested on: H. pylori HM-274 resistant isolates; assay: MIC of spontaneous resistant mutants of H. pylori HM-274; type: cell-based; conditions: two spontaneous mutants selected at twice the MIC of 28
[5] = ATCC43504, read-out: H. pylori ATCC 43504 pIC50 (converted)
[6] = SS1, read-out: H. pylori SS1 pIC50 (converted)

Row | SMILES | IC50 at 72 h (Cytotoxicity assay) [nM] | IC50 (H. pylori ATCC 43504; [5]) [nM] | IC50 (H. pylori SS1 [1]; [6]) [nM] | also measured
1 | CN(CCCO)c1ncnc2sc(-c3ccccc3)cc12 [Compound 8, 3-(methyl(6-phenylthieno[2,3-d]pyrimidin-4-yl)amino)propan-1-ol] | 100000 | 15800 | 6310 | –
2 | OCCNc1ncnc2sc(-c3ccccc3)cc12 [Compound 9, 2-((6-phenylthieno[2,3-d]pyrimidin-4-yl)amino)ethan-1-ol] | 100000 | 5010 | 2000 | –
3 | CC(CO)Nc1ncnc2sc(-c3ccccc3)cc12 (centres unmarked) [Compound 10, 2-((6-phenylthieno[2,3-d]pyrimidin-4-yl)amino)propan-1-ol] | 100000 | 39.8 | 79.4 | fold increase in potency over compound 1 (H. pylori ATCC 43504; ATCC43504): 37 fold; fold greater potency than compound 1 (H. pylori SS1 [1]): 20 fold
4 | CC(O)CNc1ncnc2sc(-c3ccccc3)cc12 (centres unmarked) [Compound 11, 1-((6-phenylthieno[2,3-d]pyrimidin-4-yl)amino)propan-2-ol] | 63100 | 1000 | 398 | fold increase in potency over compound 1 (H. pylori ATCC 43504; ATCC43504): less than 2 fold; fold greater potency than compound 1 (H. pylori SS1 [1]): 4 fold
5 | C[C@@H](CO)Nc1ncnc2sc(-c3ccccc3)cc12 [Compound 12, (S)-2-((6-phenylthieno[2,3-d]pyrimidin-4-yl)amino)propan-1-ol] | 251000 | 5010 | 2510 | –
6 | C[C@H](CO)Nc1ncnc2sc(-c3ccccc3)cc12 [Compound 13, (R)-2-((6-phenylthieno[2,3-d]pyrimidin-4-yl)amino)propan-1-ol] | 31600 | 158 | 31.6 | fold greater potency than compound 1 (H. pylori SS1 [1]): 56 fold
7 | COCC(C)Nc1ncnc2sc(-c3ccccc3)cc12 (centres unmarked) [Compound 14, N-(1-methoxypropan-2-yl)-6-phenylthieno[2,3-d]pyrimidin-4-amine] | 31600 | 1260 | 398 | fold less potent than compound 10 (H. pylori ATCC 43504; ATCC43504): 29 fold
8 | OCCCCNc1ncnc2sc(-c3ccccc3)cc12 [Compound 15, 4-((6-phenylthieno[2,3-d]pyrimidin-4-yl)amino)butan-1-ol] | 126000 | 1580 | 316 | –
9 | CCC(CO)Nc1ncnc2sc(-c3ccccc3)cc12 (centres unmarked) [Compound 16, 2-((6-phenylthieno[2,3-d]pyrimidin-4-yl)amino)butan-1-ol] | 39800 | 100 | 20 | –
10 | CCC(O)CNc1ncnc2sc(-c3ccccc3)cc12 (centres unmarked) [Compound 17, 1-((6-phenylthieno[2,3-d]pyrimidin-4-yl)amino)butan-2-ol] | 39800 | 794 | 251 | –
11 | CC(C)C(CO)Nc1ncnc2sc(-c3ccccc3)cc12 (centres unmarked) [Compound 18, 3-methyl-2-((6-phenylthieno[2,3-d]pyrimidin-4-yl)amino)butan-1-ol] | 50100 | 3160 | 794 | –
12 | COc1ccc(CCNc2ncnc3sc(-c4ccccc4)cc23)cc1OC [Compound 19, N-(3,4-dimethoxyphenethyl)-6-phenylthieno[2,3-d]pyrimidin-4-amine] | 126000 | 158 | 39.8 | fold improved potency over compound 2 (H. pylori ATCC 43504; ATCC43504): 11 fold; IC50 (H. pylori ATCC 43504; ATCC43504): 160 nM
13 | Cc1ccc(CCNc2ncnc3sc(-c4ccccc4)cc23)cc1C [Compound 20, N-(3,4-dimethylphenethyl)-6-phenylthieno[2,3-d]pyrimidin-4-amine] | < 15800 | 79.4 | 501 | –
14 | c1ccc(-c2cc3c(NCCc4ccncc4)ncnc3s2)cc1 [Compound 21, 6-phenyl-N-(2-(pyridin-4-yl)ethyl)thieno[2,3-d]pyrimidin-4-amine] | 126000 | 2510 | 1260 | –
15 | c1ccc(-c2cc3c(NCCc4cccnc4)ncnc3s2)cc1 [Compound 22, 6-phenyl-N-(2-(pyridin-3-yl)ethyl)thieno[2,3-d]pyrimidin-4-amine] | 100000 | 6310 | 3160 | –
16 | COc1cccc(CNc2ncnc3sc(-c4ccccc4)cc23)c1OC [Compound 23, N-(2,3-dimethoxybenzyl)-6-phenylthieno[2,3-d]pyrimidin-4-amine] | 25100 | 1580 | 501 | –
17 | COc1ccc(CC(CO)Nc2ncnc3sc(-c4ccccc4)cc23)cc1 (centres unmarked) [Compound 24, 3-(4-methoxyphenyl)-2-((6-phenylthieno[2,3-d]pyrimidin-4-yl)amino)propan-1-ol] | 15800 | 126 | 251 | –
18 | COc1ccc(C(CO)Nc2ncnc3sc(-c4ccccc4)cc23)cc1 (centres unmarked) [Compound 25, 2-(4-methoxyphenyl)-2-((6-phenylthieno[2,3-d]pyrimidin-4-yl)amino)ethan-1-ol] | 398000 | 20 | 20 | effectiveness in ex vivo model (H. pylori SS1 [2]): highly effective; samples with colony counts below the limit of detection (H. pylori SS1 [2]; 10 samples): 6 of the 10; fold increase in potency (H. pylori ATCC 43504): > 69 fold; IC50 (H. pylori ATCC 43504; ATCC43504): 21 nM; efficacy in H. pylori murine infection model (H. pylori; 25 mg/kg (IP)): did not show efficacy; efficacy in H. pylori murine infection model (H. pylori; 50 mg/kg (IP)): did not show efficacy; efficacy in H. pylori murine infection model (H. pylori; 50 mg/kg (PO)): did not show efficacy; solubility (Solubility): 1 µM (≈ 0.377 µg/mL); MIC [3]: ≥ 16 µg/mL; fold increase in potency (H. pylori SS1 [1]): > 69 fold; exposure upon oral dosing (Mouse pharmacokinetics; mice, oral (PO), compared with IP): lower exposure; AUC (Mouse pharmacokinetics; mouse, plasma, ip, 50 mg/kg): 31900 ng·h/mL
19 | COc1ccc([C@H](CO)Nc2ncnc3sc(-c4ccccc4)cc23)cc1 [Compound 26, (R)-2-(4-methoxyphenyl)-2-((6-phenylthieno[2,3-d]pyrimidin-4-yl)amino)ethan-1-ol] | 15800 | 10 | 6.31 | fold increase in potency (H. pylori ATCC 43504): > 69 fold; IC50 (H. pylori ATCC 43504; ATCC43504): 10 nM; MIC [3]: ≥ 16 µg/mL; IC50 (H. pylori SS1 [1]; SS1): 6.8 nM; fold increase in potency (H. pylori SS1 [1]): > 69 fold
20 | COc1ccc([C@@H](CO)Nc2ncnc3sc(-c4ccccc4)cc23)cc1 [Compound 27, (S)-2-(4-methoxyphenyl)-2-((6-phenylthieno[2,3-d]pyrimidin-4-yl)amino)ethan-1-ol] | 50100 | 50.1 | 100 | IC50 (H. pylori ATCC 43504; ATCC43504): 53 nM; IC50 (H. pylori SS1 [1]; SS1): 110 nM
21 | OC[C@H](Nc1ncnc2sc(-c3ccccc3)cc12)c1ccccc1 [Compound 28, (R)-2-phenyl-2-((6-phenylthieno[2,3-d]pyrimidin-4-yl)amino)ethan-1-ol] | < 20000 | 25.1 | 10 | MIC of resistant isolates relative to wildtype [4]: 8 fold; IC50 (H. pylori ATCC 43504; ATCC43504): 23 nM; MIC [3]: ≥ 16 µg/mL
22 | COc1ccc([C@H](CO)Nc2ncnc3sc(-c4ccccc4)cc23)c(F)c1 [Compound 29, (R)-2-(2-fluoro-4-methoxyphenyl)-2-((6-phenylthieno[2,3-d]pyrimidin-4-yl)amino)ethan-1-ol] | 31600 | 20 | 12.6 | MIC [3]: ≥ 16 µg/mL
23 | COc1ccc([C@H](CO)Nc2ncnc3sc(-c4ccccc4)cc23)cc1F [Compound 30, (R)-2-(3-fluoro-4-methoxyphenyl)-2-((6-phenylthieno[2,3-d]pyrimidin-4-yl)amino)ethan-1-ol] | 31600 | 15.8 | 12.6 | MIC [3]: ≥ 16 µg/mL
24 | COc1ccc([C@H](CN)Nc2ncnc3sc(-c4ccccc4)cc23)cc1F [Compound 31, (R)-1-(3-fluoro-4-methoxyphenyl)-N^1-(6-phenylthieno[2,3-d]pyrimidin-4-yl)ethane-1,2-diamine] | 50100 | 3160 | 1000 | fold increase in H. pylori IC50 on substituting hydroxyl for primary amine (H. pylori ATCC 43504; ATCC 43504, relative to 30): > 79 fold; MIC [3]: ≥ 16 µg/mL; fold increase in H. pylori IC50 on substituting hydroxyl for primary amine (H. pylori SS1 [1]; SS1, relative to 30): > 79 fold
25 | Cc1sc2ncnc(N[C@@H](CO)c3ccccc3)c2c1C [Compound 37, (R)-2-((5,6-dimethylthieno[2,3-d]pyrimidin-4-yl)amino)-2-phenylethan-1-ol] | < 20000 | 6310 | 631 | –
26 | Cc1c(-c2ccccc2)sc2ncnc(N[C@@H](CO)c3ccccc3)c12 [Compound 38, (R)-2-((5-methyl-6-phenylthieno[2,3-d]pyrimidin-4-yl)amino)-2-phenylethan-1-ol] | 20000 | 316 | 50.1 | –
27 | Cc1sc2ncnc(N[C@@H](CO)c3ccccc3)c2c1-c1ccccc1 [Compound 39, (R)-2-((6-methyl-5-phenylthieno[2,3-d]pyrimidin-4-yl)amino)-2-phenylethan-1-ol] | 126000 | 15800 | 7940 | –
28 | OC[C@H](Nc1ncnc2scc(-c3ccccc3)c12)c1ccccc1 [Compound 40, (R)-2-phenyl-2-((5-phenylthieno[2,3-d]pyrimidin-4-yl)amino)ethan-1-ol] | 31600 | 3980 | 501 | –
